Test results from ChEMBL document CHEMBL4613289, “Pharmacophore-Based Design of New Chemical Scaffolds as Translational Readthrough-Inducing Drugs (TRIDs)” (ACS Med Chem Lett, 2020).
Activity calls are given as the source filed them. The rule behind the calls is not given here.

What was measured:
Assay type in all cases: cell-based
[1] = Cytotoxicity against rat FRT cells at 12 uM after 24 to 72 hrs by trypan blue staining based assay
Procedure, shortened: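 Wild-type CFTR FRT cells treated with 12 μM compound, with 12 μM PTC124 as the control. Percentages of live and dead cells and cell proliferation were scored at 24, 48 and 72 h after treatment.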

HeLa = test: Induction of read through activity at CFTR gene premature termination codon UGA transfected in human HeLa cells assessed as increase in luciferase activity at 12 uM incubated for 24 hrs by steady-glo luciferase reporter gene assay
Procedure, shortened: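 HeLa cells were transiently transfected with pFLuc-opal (UGA stop) and treated for 24 h at 12 μM, with 12 μM PTC124 as reference. FLuc activity was then measured. pFLuc-WT transfected cells served as the positive control and untreated pFLuc-opal cells as the negative control.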

Homo sapiens = organism: Homo sapiens; test: Induction of mutation read through activity at human CFTR G542X mutant premature termination codon UGA transfected in FRT cells assessed as increase in CFTR protein expression at 12 uM incubated for 24 hrs by DAPI-staining based immunofluorescence microscopic analysis
Procedure, shortened: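 FRT cells stably carrying pTracer vectors with human G542X-CFTR or WT-CFTR cDNA were exposed to 12 μM compound for 24 h. CFTR was detected by immunofluorescence microscopy, with membrane stained red and nuclei stained with DAPI. Untreated G542X cells served as the negative control.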

Structure (SMILES)	Activity [1]	Activity (HeLa)	Activity (Homo sapiens)
O=S(=O)(Oc1ccc(F)cc1F)c1cccc(S(=O)(=O)Oc2ccc(F)cc2F)c1	Non-Toxic	Active	–
O=C(O)c1ccc2nc(-c3ccccc3Cl)[nH]c2c1	Non-Toxic	Active	Active
COC(=O)c1csc(COc2cc(Cl)cc(Cl)c2)n1	Non-Toxic	Active	Active
O=C(O)c1cccc(-c2noc(-c3ccccc3F)n2)c1 [ATALUREN]	Non-Toxic	Active	–
COC(=O)c1ccc2nc(-c3cc(Cl)cc(Cl)c3)oc2c1	Non-Toxic	Active	–
